Experimental data as given in ChEMBL document CHEMBL4602675, “The Marine Natural Product Manzamine A Inhibits Cervical Cancer by Targeting the SIX1 Protein” (J Nat Prod, 2020).

Experiments:
SiHa = assay: Cell cycle arrest in human SiHa cells assessed as accumulation at G2/M phase at 4 uM after 48 hrs by propidium iodide staining based flow cytometric analysis (reference value: 14.7%); type: functional
Summary of the method: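 Cells in DMEM with 10% FBS, 2 mM L-glutamine, pen-strep, 37 °C, 5% CO2; seeded and left overnight, then treated at 4 μM with DMSO as control. Harvested by trypsin at 24, 48 or 72 h, fixed in chilled 70% ethanol 30 min on ice, RNase A (1 mg/mL) 30 min at room temperature, PI (20 μg/mL). Flow cytometry, ≥10 000 events, G0/G1, S, G2/M fractions; mean ± SEM.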

C-33-A = assay: Induction of apoptosis in human C33A cells assessed as viable cells at 4 uM after 24 hrs by Annexin V-FITC/PI double staining based flow cytometric analysis (reference value: 93.3%); type: functional; settings: read-out: Activity

O[C@]12C=C(c3nccc4c3[nH]c3ccccc34)[C@@H]3CCN(CCCC/C=C\CC1)C[C@@]31C[C@@H]3/C=C\CCCCN3[C@H]12 [MANZAMINE A]
Activity (SiHa): 8.2%
viability at 4 µM (C-33-A): 72.7%
